This is a sample that favours compounds with a hit; in the whole collection about 2.6% have one here.
SR-BI DiI-HDL act – activators of SR-BI mediated DiI-HDL uptake, primary screen, ldlA[mSR-BI] CHO cells, DiI fluorescence | 3 h; 100 = double the neutral-control signal | activation, % at 12.5 µM | hit rate 0.096% among 320,000;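 active means mean replicate activation of at least 60% and every replicate at or above 60%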;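 further: 0% = median plate neutral-control signal and 100% = twice that signal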
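Material: SR-BI-overexpressing, LDLR-lacking CHO cells | Dosing: Single compound concentration, delivered by pin transfer | Probe or stimulus: Labelled HDL, 10 µg/mL | Signal: Bottom-read cell fluorescence after medium removal, ex 550/em 595 nm | Schedule: 3 h, 37 °C | Evaluation: HDL uptake via cellular fluorescence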
XiGFP reactiv – activators of inactive X chromosome reactivation, primary screen, imaging, XiGFP fibroblasts, GFP high-content imaging, set 2; XiGFP mouse fibroblasts, % GFP-positive cells imaging, 3 d; cells co-treated with 5-aza-dC sensitizer; scaled so ellipticine positive control = 100%; activation, % at 7.58 µM; hit rate 0.055% among 360,000; AID 743238, 2013;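 active means mean normalized replicate activation at least 10% and every replicate at or above 10%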;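 further: 0% = median of on-plate neutral control wells and 100% = ellipticine 6 µM median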
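System: XiGFP fibroblasts, SV40-immortalized. Medium: DMEM plus 5-aza-dC sensitizer. Doses: single point. Timing: 3 d treatment, 15 min room-temperature fixation. Control set: ellipticine 6 µM.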
PvdQ acylase – P. aeruginosa PvdQ acylase inhibitors, primary screen, biochemical, fluorescence, plate reader and imaging, single point | PvdQ acylase [Pseudomonas aeruginosa LESB58] | purified PvdQ acylase | inhibition, % at 10 µM | hit rate 0.063% among 340,000; in the data active means inhibition above about 30%, passing the limit was not always enough;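 further: 0% = vehicle neutral wells and 100% = reference inhibitor wells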
Ecoli rRNA inh – reduced GFP signal of wild-type E. coli, primary screen, bacterial rRNA inhibitor project, GFP/RFP fluorescence, OD600, single point; E. coli WT GFP vs humanized-ribosome RFP mutants, 24 h; hits give low values; DMSO median 0, no signal -100; GFP signal change (wild-type ribosome), % (no concentration beside the values); hit rate 1.6% among 350,000;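 active means significant combined selectivity score with lowered wild-type GFP, culture density cut under 30%, mutant RFP and density less affected; inactive means any of these conditions unmet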
SR-BI DiI inh – inhibitors of SR-BI mediated HDL lipid uptake, primary screen, ldlA[mSR-BI] cells, fluorescence, single point. Scavenger receptor class B member 1 (Mus musculus), Q61009. ldlA[mSR-BI] CHO cells, DiI-HDL uptake fluorescence, 3 h. inhibition, % at 12.5 µM. hit rate 0.96% among 320,000;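 active means mean replicate inhibition of at least 70% and a set share of replicates each scoring 70 or more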;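 further: 0% = median of neutral control wells and 100% = median of positive control wells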
dFosB act – activators of delta FosB homodimer, primary screen, biochemical, fluorescence polarization, TAMRA-CDK5 oligo, single point; Protein FosB (Mus musculus), P13346; purified delta FosB; percent of positive-control signal above neutral wells; activation, % at 25 µM; hit rate 0.99% among 340,000;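 active means mean activation above about 17%, with every replicate also reaching it, limit read from the data, passing the limit was not always enough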
Target sequence (P13346 whole entry, looked up): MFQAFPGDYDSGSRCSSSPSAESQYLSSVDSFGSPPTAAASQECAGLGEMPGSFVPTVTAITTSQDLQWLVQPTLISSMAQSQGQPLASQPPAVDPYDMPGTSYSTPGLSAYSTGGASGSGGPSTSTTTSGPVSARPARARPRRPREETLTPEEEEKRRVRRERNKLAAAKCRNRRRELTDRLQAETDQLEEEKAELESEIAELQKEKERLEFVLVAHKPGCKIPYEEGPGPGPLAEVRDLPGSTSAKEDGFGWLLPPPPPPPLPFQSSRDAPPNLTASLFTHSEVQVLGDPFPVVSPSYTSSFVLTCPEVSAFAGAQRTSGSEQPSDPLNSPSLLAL
Active calls of the source: *.

For CCCN1C(=O)c2cc(C(=O)Nc3ccc(OC)c(OC)c3)ccc2C1Nc1ccc(OC)c(OC)c1 (configuration not stated) the results were SR-BI DiI-HDL act -53.7, XiGFP reactiv 0.2, PvdQ acylase -7.0, Ecoli rRNA inh 12.8, SR-BI DiI inh 53.7 and dFosB act -3.9.
`CCCOc1ccc(C(=O)Nc2ccc(S(=O)(=O)N3CCN(C)CC3)cc2)cc1` gave SR-BI DiI-HDL act -19.0, XiGFP reactiv 0.0, PvdQ acylase -3.9, Ecoli rRNA inh -0.4, SR-BI DiI inh 19.0 and dFosB act -7.8.
For Cc1ccc(S(=O)(=O)NCCNc2ccc([N+](=O)[O-])cc2)cc1 the results were SR-BI DiI-HDL act 9.8, XiGFP reactiv 0.0, PvdQ acylase -7.6, Ecoli rRNA inh -27.2*, SR-BI DiI inh -9.8 and dFosB act -4.8.
For O=C(NNC1=C(C(=O)C(F)(F)F)CCC1)c1ccccc1O the results were SR-BI DiI-HDL act -150.3, PvdQ acylase 3.0, SR-BI DiI inh 150.2* and dFosB act 6.2.
CCc1ccc(NC(=O)CSC2=C(C#N)C(c3ccc4c(c3)OCO4)CC(=O)N2)cc1 (configuration not stated) was read as SR-BI DiI-HDL act 39.3, PvdQ acylase 2.0, SR-BI DiI inh -39.3 and dFosB act -1.1.
For CN(Cc1nc(-c2cccs2)no1)CC(O)c1ccccc1 (configuration not stated) the results were XiGFP reactiv -0.1, PvdQ acylase 5.7, Ecoli rRNA inh 60.9 and dFosB act -5.1.
Screening O=C(CSc1nc(=O)n(CCCN2CCOCC2)c2c1CCCC2)Nc1ccccc1Cl returned SR-BI DiI-HDL act 16.6, XiGFP reactiv 0.4, PvdQ acylase -11.7, Ecoli rRNA inh 2.8, SR-BI DiI inh -16.6 and dFosB act -3.5.
Screening CCOc1ccc(NC(=O)/C(C#N)=C/c2ccc(N3CCCC3)c(C)c2)cc1 returned SR-BI DiI-HDL act -95.6, XiGFP reactiv 2.2, PvdQ acylase 5.3, SR-BI DiI inh 95.6* and dFosB act -6.5.
CC(Sc1ccccc1)C(=O)NN=C1CCCC1 (configuration not stated) was read as SR-BI DiI-HDL act 7.9, XiGFP reactiv 0.0, PvdQ acylase -7.2, Ecoli rRNA inh 5.8, SR-BI DiI inh -8.0 and dFosB act -8.3.
Screening COc1ccc(NC(=O)COC(=O)Cc2coc3cc(OC)ccc23)c(OC)c1 returned SR-BI DiI-HDL act -14.3, XiGFP reactiv -0.1, PvdQ acylase -15.9, Ecoli rRNA inh -33.9*, SR-BI DiI inh 14.3 and dFosB act -4.4.
Screening COc1ccc(S(=O)(=O)N(CC(=O)NN=C2CCN(C)CC2)c2ccc(C)cc2)cc1OC returned SR-BI DiI-HDL act 4.5, XiGFP reactiv -0.1, PvdQ acylase 3.9, Ecoli rRNA inh 6.9, SR-BI DiI inh -4.5 and dFosB act -11.6.
COc1ccc(OC)c(NC(=O)CCCNC(=O)Cn2cnc3sc(C)c(C)c3c2=O)c1 was read as SR-BI DiI-HDL act -77.3, XiGFP reactiv 0.0, PvdQ acylase -9.8, Ecoli rRNA inh 10.5, SR-BI DiI inh 77.3* and dFosB act -8.6.
CC(C)=CC(=O)O[C@@H]1Cc2c(ccc3ccc(=O)oc23)OC1(C)C was read as SR-BI DiI-HDL act -45.7, XiGFP reactiv -0.3, PvdQ acylase -8.5, Ecoli rRNA inh -7.7, SR-BI DiI inh 45.8 and dFosB act -4.6.
For Cc1onc(-c2ccccc2)c1C(=O)NC(=S)NNC(=O)c1ccc(O)cc1O the results were SR-BI DiI-HDL act -85.1, XiGFP reactiv 0.1, PvdQ acylase 22.1, SR-BI DiI inh 85.1* and dFosB act 1.7.
Nc1ccccc1C(=O)NNC1=C(C(=O)C(F)(F)F)CCC1 was read as SR-BI DiI-HDL act -98.0, XiGFP reactiv 0.3, PvdQ acylase -6.0, Ecoli rRNA inh 8.9, SR-BI DiI inh 98.0* and dFosB act -10.7.
`Cc1cccc(C(=O)NN(C)c2nc(-c3ccccc3)nnc2C(F)(F)F)c1` gave SR-BI DiI-HDL act -3.3, PvdQ acylase 1.5, SR-BI DiI inh 3.3 and dFosB act 8.7.
For COc1cc(-c2noc(C)c2/C=C/c2cccc([N+](=O)[O-])c2)cc(OC)c1OC the results were SR-BI DiI-HDL act -81.0, XiGFP reactiv 1.6, PvdQ acylase -1.3, Ecoli rRNA inh 0.8, SR-BI DiI inh 81.0* and dFosB act -0.5.
`Clc1ccc(CSc2nnc([C@@H]3CCCN3)o2)cc1Cl` gave SR-BI DiI-HDL act 20.6, PvdQ acylase -14.4, SR-BI DiI inh -20.6 and dFosB act 2.4.
`CCn1c(SCC(=O)c2ccc(O)c(O)c2)nnc1-c1ccc(C)cc1` gave SR-BI DiI-HDL act -5.3, PvdQ acylase -8.2, SR-BI DiI inh 5.3 and dFosB act -8.6.
Screening COc1ccc(C(=O)Nc2sc3c(c2C#N)CCN(C(C)=O)C3)cc1 returned SR-BI DiI-HDL act -76.0, XiGFP reactiv 0.2, PvdQ acylase -6.2, Ecoli rRNA inh 1.4, SR-BI DiI inh 76.0* and dFosB act -8.9.
`Cc1ccc(NC(=S)NCC(C)CSc2ccc(Cl)cc2)cc1` (configuration not stated) gave XiGFP reactiv -0.1, PvdQ acylase -9.2, Ecoli rRNA inh -27.0* and dFosB act 0.2.
For CC(C)c1nc(SCC(=O)Nc2c[nH]c(=O)[nH]c2=O)c2cnn(-c3ccccc3)c2n1 the results were SR-BI DiI-HDL act -22.6, XiGFP reactiv 0.2, PvdQ acylase 5.5, Ecoli rRNA inh 20.3, SR-BI DiI inh 22.6 and dFosB act 153.2*.
`COc1ccc(C(=O)N/N=C/c2ccc(OC(=O)c3cccs3)cc2)cc1` gave SR-BI DiI-HDL act -19.2, XiGFP reactiv 0.1, PvdQ acylase -5.6, Ecoli rRNA inh 3.8, SR-BI DiI inh 19.2 and dFosB act 5.9.
O/N=C(/CCc1ccccc1)c1ccc2c(c1)OCCO2 was read as SR-BI DiI-HDL act -28.5, XiGFP reactiv 0.0, PvdQ acylase 1.6, Ecoli rRNA inh -25.0*, SR-BI DiI inh 28.5 and dFosB act -2.3.
Screening Cc1cc(C(=O)N/N=C/c2ccc(-c3cccc(Cl)c3)o2)n[nH]1 returned SR-BI DiI-HDL act -7.0, XiGFP reactiv 0.1, PvdQ acylase -17.7, Ecoli rRNA inh -23.1*, SR-BI DiI inh 7.0 and dFosB act -12.9.
For COCCCNC(=O)CN(CCc1ccccc1)S(=O)(=O)c1ccc(OC)cc1 the results were SR-BI DiI-HDL act 0.1, XiGFP reactiv 0.0, PvdQ acylase 5.4, Ecoli rRNA inh -23.9*, SR-BI DiI inh -0.1 and dFosB act -1.5.
Screening COc1ccccc1C(=O)NC(CCSC)C(=O)NNC(=O)c1ccc(F)cc1 (configuration not stated) returned SR-BI DiI-HDL act -12.5, XiGFP reactiv -0.1, PvdQ acylase 2.6, SR-BI DiI inh 12.5 and dFosB act -4.5.
